pIC50: −log10 of the molar value.
Tests used:
[1] = test system: UACC-375; test: Inhibitory activity against […] cell line; assay type: functional, cell-based; details: Homo sapiens
[2] = test system: L1210; test: Inhibitory activity against resistant murine leukemia L1210 cell lines.; assay type: functional, cell-based; details: Mus musculus
[3] = test system: L1210; test: Inhibitory activity against sensitive L1210 cell lines; assay type: functional, cell-based; details: Mus musculus
[4] = Toxicity ratio determined by the quotient of IC50 values in the myocytes divided by the average value in the three tumor lines.; assay type: functional
How it was run: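 Ratio is the myocyte cardiotoxicity IC50 (1-h exposure, ATP/protein ratio versus untreated myocytes) divided by the mean IC50 in sensitive L1210 and the two human tumor lines, measured with continuous exposure.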

[5] = test system: Tumor cell line; test: An average for IC50 values in the two solid tumor cell lines.; assay type: functional, cell-based
[6] = organism: Rattus norvegicus; test: Cardiotoxicity by a neonatal rat heart myocyte assay; assay type: toxicity
How it was run: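 Neonatal rat heart myocytes exposed to drug for 1 h. Read-out is the ATP/protein ratio relative to untreated control myocytes. IC50 is the 1-h concentration that reduces this ratio to 50% of control.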

[7] = test system: OVCAR-3; test: Inhibitory activity against OVCAR-3 cell line; assay type: functional, cell-based; details: Homo sapiens
[8] = An average for IC50 values in the two solid tumor cell lines and sensitive L1210 leukemia cell line.; assay type: functional, cell-based
[9] = test system: WiDr; test: Tested against WiDr colon (sensitive) in the sulforhodamine B assay.; assay type: functional, cell-based; details: Homo sapiens
How it was run: (§1)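 Sulforhodamine B assay. Cells plated at 50 000/well; drug added on day 2 at 10^1–10^-5 μg/mL in half-log steps from DMSO stock diluted in PBS, final DMSO ≤0.1%. After 8-day exposure at 37 °C, cells fixed with TCA at 4 °C for 1 h and stained 30 min with 0.4% SRB. Dye solubilized in 10 mM Tris and OD read at 564 nm. Six wells per concentration; IC50 averaged.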

[10] = test system: A549; test: Tested against A549 lung carcinoma in the sulforhodamine B assay.; assay type: functional, cell-based; details: Homo sapiens; how it was run: as §1
[11] = test system: WiDr; test: Compound tested against WiDr colon carcinoma (resistant) in the sulforhodamine B assay.; assay type: functional, cell-based; details: Homo sapiens; how it was run: as §1
[12] = test system: MCF7; test: Tested against […] breast carcinoma (sensitive) cell line in the sulforhodamine B assay.; assay type: functional, cell-based; details: Homo sapiens; how it was run: as §1
[13] = test system: MCF7; test: Tested against […] breast carcinoma (doxorubicin resistant) cell line in the sulforhodamine B assay.; assay type: functional, cell-based; details: Homo sapiens; how it was run: as §1
[14] = test system: MCF7; test: Tested against […] breast carcinoma (mitoxantrone resistant)cell line in the sulforhodamine B assay.; assay type: functional, cell-based; details: Homo sapiens; how it was run: as §1
[15] = test system: WiDr; test: Tested against WiDr colon carcinoma (resistant) in the sulforhodamine B assay.; assay type: functional, cell-based; details: Homo sapiens; how it was run: as §1
[16] = test system: L1210; test: Compound was tested against L1210 leukemia at % increase in life span (ILS) in mice at 8 mg/kg dosage.; assay type: functional; details: Mus musculus
How it was run: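 Male DBA/2J mice, 10 per group, inoculated ip on day 0 with 10^6 freshly harvested leukemia cells. Compound given ip in equal doses on days 1, 5 and 9; controls received saline ip on the same days. Highest dose set 10% below the acute LD10. %ILS = 100 × (treated − control)/control, using median life span per group; value reported at highest nontoxic dose.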

[17] = test system: A549; test: Compound was tested against A549 lung carcinoma cell line in the sulforhodamine B assay.; assay type: functional, cell-based; details: Homo sapiens; how it was run: as §1
[18] = test system: WiDr; test: Compound was tested against WiDr colon carcinoma (resistant)cell line in the sulforhodamine B assay.; assay type: functional, cell-based; details: Homo sapiens; how it was run: as §1
[19] = test system: WiDr; test: Compound was tested against WiDr colon (sensitive) cell line in the sulforhodamine B assay.; assay type: functional, cell-based; details: Homo sapiens; how it was run: as §1

| SMILES | pIC50 [1] | pIC50 [2] | pIC50 [3] | Toxicity ratio [4] | pIC50 [5] | pIC50 [6] | pIC50 [7] | pIC50 [8] | pIC50 [9] | pIC50 [10] | pIC50 [11] | pIC50 [12] | pIC50 [13] | pIC50 [14] | Activity [6] | pIC50 [15] | ILS at 8 mg/kg [16] | pIC50 [17] | pIC50 [18] | pIC50 [19] |
| --- | --- | --- | --- | --- | --- | --- | --- | --- | --- | --- | --- | --- | --- | --- | --- | --- | --- | --- | --- | --- |
| CC(=O)Nc1c2ccccc2c2c3c(cccc13)C(=O)N(CCN(C)C)C2=O | 6.14 | 6.31 | 6.31 | >36 | 6.14 | < 4.63 | 6.14 | 6.19 | – | – | – | – | – | – | – | – | – | – | – | – |
| CSc1c2ccccc2c2c3c(cccc13)C(=O)N(CCN(C)C)C2=O | 5.86 | 5.91 | 5.20 | >18 | 5.97 | < 4.30 | 6.12 | 5.55 | – | – | – | – | – | – | – | – | – | – | – | – |
| CNCCN1C(=O)c2ccc(OC)c3cc4ccccc4c(c23)C1=O | 5.67 | 7.57 | 7.39 | 8.9 | 5.87 | 5.09 | 6.27 | 6.04 | – | – | – | – | – | – | – | – | – | – | – | – |
| CN(C)CCN1C(=O)c2cccc3c(N)c4ccccc4c(c23)C1=O | 7.82 | 8.17 | 8.27 | 181 | 7.85 | 5.71 | 7.92 | 7.97 | 7.74 | 8.15 | 7.00 | 7.70 | 7.15 | 7.10 | – | – | – | – | – | – |
| CN(C)CCN1C(=O)c2ccc(N)c3cc4ccccc4c(c23)C1=O | – | – | – | 20 | 6.96 | 5.83 | – | 7.13 | – | – | – | – | – | – | – | – | – | – | – | – |
| CN(C)CCN1C(=O)c2ccc(N(C)C)c3cc4ccccc4c(c23)C1=O | 7.00 | 7.02 | 7.64 | 223 | 6.52 | – | 6.30 | 6.68 | 7.05 | 7.64 | – | 7.17 | 6.89 | 7.10 | 46600 | 6.89 | – | – | – | – |
| CN(C)CCN1C(=O)c2ccc(NCCO)c3cc4ccccc4c(c23)C1=O | 7.32 | 7.32 | 8.22 | 50 | 7.47 | 5.92 | 7.72 | 7.62 | – | – | – | – | – | – | – | – | – | – | – | – |
| CN(C)CCN1C(=O)c2ccc(Cl)c3cc4c(Cl)cccc4c(c23)C1=O | 6.33 | 6.23 | 6.33 | >37 | 6.15 | < 4.63 | 6.02 | 6.20 | – | – | – | – | – | – | – | – | – | – | – | – |
| CN(C)CCN1C(=O)c2ccc(S(C)(=O)=O)c3cc4ccccc4c(c23)C1=O | 7.03 | 7.46 | 7.46 | 32 | 7.03 | 5.64 | 7.03 | 7.14 | – | – | – | – | – | – | – | – | – | – | – | – |
| CN(C)CCN1C(=O)c2cccc3c(Cl)c4ccccc4c(c23)C1=O | 6.29 | 6.69 | 6.81 | 31 | 6.35 | 4.97 | 6.41 | 6.45 | – | – | – | – | – | – | – | – | – | – | – | – |
| CC(=O)Nc1ccc2c3c(c4ccccc4cc13)C(=O)N(CCN(C)C)C2=O | 5.14 | 6.14 | 6.31 | 2.8 | 5.18 | 4.89 | 5.22 | 5.34 | – | – | – | – | – | – | – | – | – | – | – | – |
| CNCCN1C(=O)c2ccc(Cl)c3cc4ccccc4c(c23)C1=O | 5.27 | 7.28 | 7.28 | 4 | 5.55 | 5.12 | 6.57 | 5.72 | – | – | – | – | – | – | – | – | – | – | – | – |
| CCCOc1ccc2c3c(c4ccccc4cc13)C(=O)N(CCN(C)C)C2=O | 6.31 | 7.31 | 7.77 | 27 | 6.37 | 5.11 | 6.44 | 6.54 | 6.96 | 7.72 | – | 7.10 | 6.77 | 6.96 | – | 6.57 | – | – | – | – |
| CN(C)CCNc1ccc2c3c(c4cccc(Cl)c4cc13)C(=O)N(CCN(C)C)C2=O | 7.54 | 8.17 | 8.54 | 47 | 6.99 | 5.49 | 6.75 | 7.16 | – | – | – | – | – | – | – | – | – | – | – | – |
| CCOc1c2ccccc2c2c3c(cccc13)C(=O)N(CCN(C)C)C2=O | 6.65 | 7.30 | 7.20 | 34 | 6.70 | 5.28 | 6.76 | 6.81 | 6.77 | 7.25 | – | 7.64 | 6.70 | 6.96 | – | 7.48 | – | – | – | – |
| Cc1c2ccccc2c2c3c(cccc13)C(=O)N(CCN(C)C)C2=O | 7.38 | 7.15 | 7.47 | 49 | 7.46 | 5.77 | 7.55 | 7.46 | – | – | – | – | – | – | – | – | – | – | – | – |
| CCSc1ccc2c3c(c4ccccc4cc13)C(=O)N(CCN(C)C)C2=O | 7.01 | 8.32 | 8.22 | 189 | 7.24 | 5.11 | 7.72 | 7.39 | – | 8.35 | – | 7.70 | 7.12 | 7.48 | – | 6.96 | – | – | – | – |
| CCc1ccc2c3c(c4ccccc4cc13)C(=O)N(CCN(C)C)C2=O | 6.28 | 6.63 | 6.74 | 19 | 6.28 | 5.11 | 6.28 | 6.39 | – | – | – | – | – | – | – | – | – | – | – | – |
| CN(C)CCNc1c2ccccc2c2c3c(cccc13)C(=O)N(CCN(C)C)C2=O | 6.08 | 6.28 | 6.28 | 205 | 5.73 | 3.54 | 5.54 | 5.85 | – | – | – | – | – | – | – | – | – | – | – | – |
| CN(C)CCN1C(=O)c2ccc(O)c3cc4ccccc4c(c23)C1=O | 5.50 | 6.84 | 6.66 | >18 | 5.71 | < 4.62 | 6.14 | 5.87 | – | – | – | – | – | – | – | – | – | – | – | – |
| CSc1ccc2c3c(c4ccccc4cc13)C(=O)N(CCN(C)C)C2=O | 7.70 | 9.28 | 9.43 | 310 | 7.85 | 5.52 | 8.06 | 8.01 | 7.92 | 8.38 | – | 8.00 | 7.92 | 7.36 | – | 7.19 | – | – | – | – |
| COc1c2ccccc2c2c3c(cccc13)C(=O)N(CCN(C)C)C2=O | 6.81 | 6.96 | 6.93 | 194 | 6.84 | 4.58 | 6.89 | 6.87 | 6.74 | 7.04 | – | 6.82 | 6.74 | 6.57 | – | 6.59 | – | – | – | – |
| CN(C)CCN1C(=O)c2cccc3c(O)c4ccccc4c(c23)C1=O | 5.21 | 6.67 | 6.33 | >9 | 5.44 | < 4.62 | 5.93 | 5.59 | – | – | – | – | – | – | – | – | – | – | – | – |
| COc1ccc2c3c(c4ccccc4cc13)C(=O)N(CCN(C)C)C2=O | 8.11 | 8.41 | 8.59 | 205 | 8.34 | 6.10 | 8.89 | 8.41 | 7.77 | 8.66 | – | 7.85 | 6.57 | 7.72 | – | 7.48 | 86% | – | – | – |
| CN(C)CCN1C(=O)c2ccc(Cl)c3cc4ccccc4c(c23)C1=O | 7.41 | 7.19 | 7.11 | 53 | 7.11 | 5.39 | 6.94 | 7.11 | – | – | – | 7.60 | 6.92 | 7.30 | – | – | – | 7.72 | 6.46 | 7.15 |

— ChEMBL document CHEMBL1129062, “6- and 7-substituted 2-[2'-(dimethylamino)ethyl]-1,2-dihydro-3H-dibenz[de,h] isoquinoline-1,3-diones: synthesis, nucleophilic displacements, antitumor activity, and quantitative structure-activity relationships” (J Med Chem, 1996)
